For the data set, the system named is MS2 coat protein. The data set is described as follows: apparent Kd, MS2 coat protein; higher = weaker binding; RNA-MaP array; FMN 200 µM where present. A digest of the protocol:
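Stalled E. coli RNA polymerase transcribed the designs on Illumina sequencing-chip clusters. SNAP-549-labelled MS2 coat protein was titrated from 0.7 or 1.5 nM, doubling to 3 µM, without and then with constant ligand, in 100 mM Tris-HCl pH 7.5, 80 mM KCl, 4 mM MgCl2, BSA, DTT, yeast tRNA and Tween-20. Per-cluster binding curves were fitted to green signal normalised to red-channel RNA signal and control-cluster median Fmax. The apparent Kd is the median of the filtered fits.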

The mark [1] stands for this setting: designed as: OFF switch for flavin mononucleotide, no ligand.
[2] abbreviates: ligand present: flavin mononucleotide, designed as: OFF switch for flavin mononucleotide.
[3] abbreviates: designed as: ON switch for flavin mononucleotide, no ligand.
[4] abbreviates: ligand present: flavin mononucleotide, designed as: ON switch for flavin mononucleotide.

By apparent Kd is commonly meant a dissociation constant that holds for the conditions of the assay.

Turning to “AUUAUAAAGGUAGGAUAUAGUAUUAUAAUUAAAUUAGAAGGAUCUCACAUGAGGAUCACCCAUGUAAGAGGAUCACCCAUGUAU”, the “apparent Kd” value is 9.64 nM under setting [1] and 9.62 nM under setting [2].
Taken in the same sequence, the figures for “AACUAGUGAGGAUAUACAUGAGGAUCACCCAUGUACGUCGUGGGUAGAAAACAAGUCAGUAGAAGGUGCUAGAC” were 157 nM and 248 nM.
For “CGUGCGUCGACAGGAUAUACAGAUUGGCUCCGGUACAUGAGGAUCACCCAUGUAGAAGGGUCACGCACGGUUAGUUCGUUAUUA”, in that order: 8.88 nM and 40.9 nM.
For “ACUCCUCCUGUUAGGAUAUGCAUCGGGCUUCCGCAGCAGAAGGAACAUGAGGAUCACCCAUGUCAAAUAAAAUC”, in that order: 19.6 nM and 155 nM.
Regarding “GUGUACGAAGGAUAUACAUGAGGAUCACCCAUGUGAAUAAGAUAGAAUAAGAUAAAGUGUAGAAGGUCGAGUGU”, the “apparent Kd” value under setting [1] came out at 33 nM and the “apparent Kd” value under setting [2] turned out to be 29.4 nM.
For “UUACUAUUACAGAAGGUUUAAUAAUAUAUAAAAGAAGGAUAUGUAACAUGAGGAUCACCCAUGUUUCACCCACAUGAGGAUCAU”, in that order: 10.8 nM and 10.4 nM.
For “AUCAGCUUGACAGGAUAUACAUGUCAGCGAAAGCUGACUAUCUUAAUAACAUGAGGAUCACCCAUGUAGAAGGGUCGAGCUGAU”, in that order: 16.9 nM and 26.4 nM.
Taken in the same sequence, the figures for “UAUAUAUAGUAAGGAUAUGUAUAUAUGUUAUAAACAGAAGGUACUGACAUGAGGAUCACCCAUGUUUUAGUGUGGGCAUGUAGA” were 66.2 nM and 96 nM.
For “AUAUAGAUGGUCAGGAUAUGCUAGUGGUAACAGUAGCAGAAGGGACAUGAGGAUCACCCAUGUGGAUACUGCUC”, the “apparent Kd” value runs as follows: under setting [1], 23.9 nM; under setting [2], 93.6 nM.
For “AUCAGCUCGUCAGGAUAUACGUCACUGCGUCAGCAGUGUGGUAAGAUCACAUGAGGAUCACCCAUGUAGAAGGGACGAGUUGAU”, in that order: 13.6 nM and 310 nM.
For “UUACUGUAAUAGAAGGGUAUUUGGGUAGUACAUGAGGAUCACCCAUGUUUUAUAGGAUAUGUUUAUAGUUUUUAAUCAAGUUUA”, in that order: 85.1 nM and 62.3 nM.
For “AUAAUUUUAUAUAUCAUUUUAAUCAGAAGGCAUAACAUGAGGAUCACCCAUGUAAAUUAUUGUUAUGAGGAUAUGAUUUGGUUA”, in that order: 20.3 nM and 72.2 nM.
As for “AUAUCCCGAGGAUAUACAUGAGGAUCACCCAUGUCGGGCCUCUGGCCUAAGGCCGAAAGUAGAAGGUGGGUUUC”, the “apparent Kd” value reads like this: under setting [1], 177 nM; under setting [2], 250 nM.
For “CUGGCCCAGCCCGCCUAGUUCGGGAGAAGGAGGAGACAUGAGGAUCACCCAUGUGGCCUUAUCUCCUAGGAUAUCCCGGCGGGU”, in that order: 5.32 nM and 17.9 nM.
Turning to “GUCGUGCGGCUUUGCUGUACGAGUACAUGAGGAUCACCCAUGUAGGAUAUGGUUCGUUUUGCGUGCUAGAAGGGCGUGCGUUGU”, the “apparent Kd” value under setting [1] was 25.7 nM and the “apparent Kd” value under setting [2] was determined as 21.3 nM.
Taken in the same sequence, the figures for “UGGGAACGAGGAUAUCGAUGGUGGAACAUGAGGAUCACCCAUGUAUGAGAUAGUGUAGGGCGAGAAGGCGUUAAGU” were 94.8 nM and 66.5 nM.
Turning to “UUUUACUAGUAAGGAUAUAUUAGCGAUUAGCUUGUAGAAGGUACAGUCUUAUGUAUAACAUGUUAACAUGAGGAUCACCCAUGU”, the “apparent Kd” value under setting [3] stood at 52 nM and the “apparent Kd” value under setting [4] was 34.2 nM.
For “UGAAUAAUGUUAGGAUAUACAUGAGGAAUCCUCGUAGAAGGAACAUGACAUGAGGAUCACCCAUGUAGCGCUCAGAAGAGCGCA”, in that order: 140 nM and 135 nM.
Regarding “AUGAGUAAAGCAGGAUAUCUAUUGUCUCUGUAACAUGAGGAUCACCCAUGUAGAGAAGGGCUAAUUCUUACUCUUCGGAGUUGA”, the “apparent Kd” value under setting [1] was 10.5 nM and the “apparent Kd” value under setting [2] was found to be 10.1 nM.
Consider “GUGGUCAGACAUGAGGAUCACCCAUGUGGAAUAAAUAACGAACAGGAUAUGCAAUAUAGGAUAUAGUAGAAGGGUUGAUUGGUG”, for which the “apparent Kd” value under setting [3] turned out to be 104 nM and the “apparent Kd” value under setting [4] worked out at 138 nM.
In the case of “UUUAUUAGUUAGAAGGCUUGAUGAAUUACAAUAGACAUGAGGAUCACCCAUGUGUAUUCAUGUCAAGAGGAUAUAGUCAUAUAU”, the “apparent Kd” value under setting [3] worked out at 13.7 nM and the “apparent Kd” value under setting [4] came to 6.54 nM.
For “GUUAGACAUGAGGAUCACCCAUGUGAGGAUAUGAUGCGAUCGUGAUGAAAUGAUCGCAUCAGAAGGCACAUAUG”, the “apparent Kd” value by setting is: under setting [1], 153 nM; under setting [2], 423 nM.
In the case of “ACACCACAUGAGGAUCACCCAUGUAAAGCGUAGCAAGGAUAUGGGCACGGAUAAUUCCGAUCAGAAGGUGUAACGU”, the “apparent Kd” value runs as follows: under setting [3], 51.2 nM; under setting [4], 118 nM.
Taken in the same sequence, the figures for “AGAGAGUGACAGAAGGGCAAGCUCGAAAGCGGAGAACGCGAACGAGCUUGCAGGAUAUGUUGAACAUGAGGAUCACCCAUGUCA” were 7.79 nM and 6.41 nM.
Taken in the same sequence, the figures for “CUAUUUAAGCAGAAGGCGUGGGAAAGAUUUACACGAGGAUAUGCGAUAACGGCGUAUGACAUGAGGAUCACCCAUGUACGUGCG” were 7.22 nM and 4.47 nM.
As for “CGAUAGGACAGAGGAUAUACACAUGAGGAUCACCCAUGUGAUUACAACGCGUAAGCUCCAAACAUGUAGAAGGCUGUCCUAUCG”, the “apparent Kd” value by setting is: under setting [1], 17.6 nM; under setting [2], 20.6 nM.
For “GGAAUACAUGAGGAUCACCCAUGUAAGGAUAUGCUGAAUAACACGGAAUAAUCGUGCAGCAGAAGGUACAAAGG”, in that order: 145 nM and 111 nM.
Take “GUCGAGUGAGGAUAUGGUGAGUAGUGCCUGAGCGCUGCUCACCAGAAGGCACAUGAGGAUCACCCAUGUAUGUC”: the “apparent Kd” value runs as follows: under setting [1], 13.7 nM; under setting [2], 20.7 nM.
Taken in the same sequence, the figures for “GGAUCGAGUGUGAGGAUAUGCUGGUCCUUGGAUCAGCAGAAGGCACAUGAGGAUCACCCAUGUGAAUACGGUCC” were 24 nM and 165 nM.
For “GUAGAGUAGUGAGGAUAUACGAGUACGAUAGUACGGCGAUCCAAUAAUACAUGAGGAUCACCCAUGUAGAAGGCACUUCUCUAC”, in that order: 8.53 nM and 98.7 nM.
For “GCACUGGAUGUAGGAUAUCAGGACGAUAAGUCCUGAGAAGGACAUGAGGAUCACCCAUGUCUCAUAAACCAGUGCUAUAAUAUA”, in that order: 14.6 nM and 18.8 nM.
For the sequence “GGAUCGAGUGUGAGGAUAUGCUGGUCCUUGGAUCAGCAGAAGGCACAUGAGGAUCACCCAUGUGAAGACGAUCC”, the “apparent Kd” value by setting is: under setting [1], 23.6 nM; under setting [2], 187 nM.
For the sequence “AGGUAACAUGAGGAUCACCCAUGUACCAAUAAUGCAGGAUAUCGACACGAAAAUACGUGUCGAGAAGGGCAUGAAA”, the “apparent Kd” value by setting is: under setting [3], 14.1 nM; under setting [4], 16.4 nM.
For “CAGUACAGAGGAUAUACAUGAGGAUCACCCAUGUGUUUCAGCUAGGAGACUAGCGAAAGUAGAAGGCUGUACUG”, the “apparent Kd” value reads like this: under setting [1], 9.57 nM; under setting [2], 25.1 nM.
On to “GUAGCUACUAUUAUACAUGAGGAUCACCCAUGUUACAUGGGUAAGGAUAUUGAAGUUAUUAUUAUCAAGAAGGUACUAUGCUAC”, for which the “apparent Kd” value is, setting by setting: under setting [3], 570 nM; under setting [4], 102 nM.
As for “UUUUAGUGAGGAUAUGUGGCUUCGAUCGUGAGAUCGAGGCUACAGAAGGCACAUGAGGAUCACCCAUGUUCCUG”, the “apparent Kd” value by setting is: under setting [1], 15.7 nM; under setting [2], 55.7 nM.
For “GUCGGCUCGUGAGGAUAUACAACACUGCUUCGGCAGUGUAUUAAGAUCACAUGAGGAUCACCCAUGUAGAAGGCACGAGCUGAU”, in that order: 13.8 nM and 221 nM.
For “GGAUGACAAAGUCAUCCCUGACGGACAUGAGGAUCACCCAUGUAGGAUAUGCUACUCAAAGAGUAGCAGAAGGACAUGUGUCUU”, in that order: 35.5 nM and 206 nM.
As for “UGGAUCAAUACAGGAUAUGGUGACGCACAUGAGGAUCACCCAUGUCCGCAGCGUGCUCAGCACGCCCAGAAGGGUAUUGACUCG”, the “apparent Kd” value under setting [3] is 731 nM and the “apparent Kd” value under setting [4] worked out at 88.8 nM.
For the sequence “ACUAGAUGAGGAUAUGCAUAUUUUCGUGUUCUUCUAGAUUAACAUGAGGAUCACCCAUGUAGAAGGCGUCAAUA”, the “apparent Kd” value reads like this: under setting [1], 16.1 nM; under setting [2], 18.9 nM.
Consider “CUGUCGAUAUCAGGAUAUCGUUUACAUACAUGAGGAUCACCCAUGUAGAUGAUCAGCCUAAUAUACGAGAAGGGAUAACGAUAG”, for which the “apparent Kd” value runs as follows: under setting [3], 10.2 nM; under setting [4], 9.04 nM.
As for “ACGACGAAAGUCGAACGAUGUACGAGAAGGACAUGAGGAUCACCCAUGUUAUCUGUUAUAGACAUGUAGGAUAUCGUACAUCGA”, the “apparent Kd” value is, setting by setting: under setting [1], 8.25 nM; under setting [2], 26.8 nM.
For “UCCGUGGCAUCUCGCGCAUGUCUACAUGAGGAUCACCCAUGUCAGGAUAUACGGAUUGUCGUUCUGUAGAAGGGACAAGGGCUG”, in that order: 131 nM and 108 nM.
Regarding “GCACUGGAUGUAGGAUAUCAGGACGAUAAGUCCUGAGAAGGACAUGAGGAUCACCCAUGUCUCAAAACCAGUGCAUAUAAUAUA”, the “apparent Kd” value under setting [1] was determined as 13.2 nM and the “apparent Kd” value under setting [2] worked out at 19.1 nM.
As to “GCCUAGACUAGGCCCACGGCAUCACAGGAUAUGCCAAUCACAUGAGGAUCACCCAUGUCAACUCCGCAGAAGGGUGAUAUCGUG”, the “apparent Kd” value is, setting by setting: under setting [3], 235 nM; under setting [4], 14.3 nM.
As for “UAUUUUAACUAAGGAUAUCUGUAUUUUGUUGAAACAUGAGGAUCACCCAUGUUCAUGAAAUUAUAGGAGAAGGUAGAUGAAUAA”, the “apparent Kd” value under setting [3] turned out to be 6.65 nM and the “apparent Kd” value under setting [4] was 4.95 nM.
For the sequence “CACCGUUACCGAGGAUAUCGUACAUGAGGAUCACCCAUGUAAUAAAUGAGAAUUUCGGAUGUAUGCGAGAAGGCGGGAAUCGGC”, the “apparent Kd” value reads like this: under setting [1], 34.1 nM; under setting [2], 29.8 nM.
With “GCGUAACAUGAGGAUCACCCAUGUGCCCGAGAAUUCGGGCCGAGAAGGGUGACCGGUCGUUUGGCACAGGAUAUCGACGUUGUG”, the “apparent Kd” value is 31.5 nM under setting [3] and 12.7 nM under setting [4].

The values are drawn from the EternaBench riboswitch data.
